The source made the active and inactive calls. The rule behind the calls is not given here.
Legend:
[1] = molecular target: T1, MAP kinase-interacting serine/threonine-protein kinase 1 (Homo sapiens, UniProt Q9BUB5); test: Activation of MNK1 in human MDA-MB-231 cells assessed as increase in MNK1 phosphorylation at T209/T214 residues at 1.6 to 100 uM incubated for 24 hrs by Western blot analysis; type: cell-based; conditions: filed as activator, dose 1.6-100 µM
Outline: (§1)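 MDA-MB-231 cells, grown in DMEM with 10% heat-inactivated FBS and pen/strep at 37 °C and 5% CO2, were seeded at 6000 cells/cm2 24 h before a 24 h inhibitor exposure. DMSO was kept below 0.5% as the vehicle control. Total lysates (RIPA-type buffer with phosphatase/protease inhibitors, 20–25 μg) were immunoblotted with phospho- and total antibodies at 1:1000, using ECL detection.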
Target sequence in this assay (Q9BUB5 whole entry, looked up): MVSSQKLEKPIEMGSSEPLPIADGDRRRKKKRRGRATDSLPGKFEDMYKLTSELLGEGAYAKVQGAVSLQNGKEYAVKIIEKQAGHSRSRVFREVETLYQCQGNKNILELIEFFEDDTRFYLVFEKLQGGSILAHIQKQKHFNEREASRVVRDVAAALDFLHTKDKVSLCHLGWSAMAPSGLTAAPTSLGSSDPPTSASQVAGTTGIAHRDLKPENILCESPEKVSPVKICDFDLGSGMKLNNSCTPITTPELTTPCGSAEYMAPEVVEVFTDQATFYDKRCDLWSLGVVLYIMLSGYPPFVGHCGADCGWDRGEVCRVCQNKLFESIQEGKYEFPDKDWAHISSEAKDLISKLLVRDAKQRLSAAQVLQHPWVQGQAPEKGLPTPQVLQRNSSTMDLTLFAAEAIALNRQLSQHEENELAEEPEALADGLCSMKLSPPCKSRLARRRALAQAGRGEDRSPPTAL

HEK293 = test: Potentiation of MNK1/eIF4E interaction in HEK293 cells assessed as increase in MNK1 phosphorylation at T209/T214 residues at 100 nM preincubated for 24 hrs followed by UV irradiation and recovery for 40 mins by immunoprecipitation based Western blot assay; type: cell-based; conditions: Homo sapiens, filed as activator, in the assay text read “MNK1/eIF4G interaction” for “MNK1/eIF4E interaction”
Outline: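 HEK-293 cells were exposed to DMSO or inhibitor (100 nM) for 24 h, irradiated with UV at 60 J/m2 and recovered for 40 min at 37 °C. Endogenous eIF4G was immunoprecipitated from about 2 mg of precleared NP-40 lysate on protein A beads overnight at 4 °C. The IP and input were immunoblotted for MNK1 and p-MNK1.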

[2] = molecular target: T1, MAP kinase-interacting serine/threonine-protein kinase 1; test: Activation of MNK1 in human MDA-MB-231 cells assessed as increase in ERK expression at 25 to 100 uM incubated for 24 hrs by Western blot analysis; type: cell-based; conditions: filed as activator, dose 25-100 µM; outline: as §1
Target sequence in this assay (Q9BUB5 whole entry, looked up): as above

[3] = molecular target: T1, MAP kinase-interacting serine/threonine-protein kinase 1; test: Inhibition of human recombinant full length GST-tagged MNK1 expressed in baculovirus expression system assessed as residual activity at 10 uM using S6 peptide as substrate in presence of [gamma-33P]-ATP incubated for 60 mins by radiometric scintillation counting method relative to control
Outline: (§2)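 Radiometric 33PanQinase assay at 10 μM compound (final 1% DMSO). The buffer was 70 mM HEPES-NaOH pH 7.5 with 3 mM MgCl2, 3 mM MnCl2, 3 μM orthovanadate, 1.2 mM DTT and 50 μg/mL PEG20000. […] Reactions ran 60 min at 30 °C, were stopped with 2% H3PO4 and read by scintillation. Residual activity was calculated against high/low controls.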
Target sequence in this assay (Q9BUB5 whole entry, looked up): as above

[4] = molecular target: T2, MAP kinase-interacting serine/threonine-protein kinase 2 (Homo sapiens, UniProt Q9HBH9); test: Inhibition of human recombinant full length GST-tagged MNK2 expressed in insect cells assessed as residual activity at 10 uM using S6 peptide as substrate in presence of [gamma-33P]-ATP incubated for 60 mins by radiometric scintillation counting method relative to control; outline: as §2
Target sequence in this assay (Q9HBH9 whole entry, looked up): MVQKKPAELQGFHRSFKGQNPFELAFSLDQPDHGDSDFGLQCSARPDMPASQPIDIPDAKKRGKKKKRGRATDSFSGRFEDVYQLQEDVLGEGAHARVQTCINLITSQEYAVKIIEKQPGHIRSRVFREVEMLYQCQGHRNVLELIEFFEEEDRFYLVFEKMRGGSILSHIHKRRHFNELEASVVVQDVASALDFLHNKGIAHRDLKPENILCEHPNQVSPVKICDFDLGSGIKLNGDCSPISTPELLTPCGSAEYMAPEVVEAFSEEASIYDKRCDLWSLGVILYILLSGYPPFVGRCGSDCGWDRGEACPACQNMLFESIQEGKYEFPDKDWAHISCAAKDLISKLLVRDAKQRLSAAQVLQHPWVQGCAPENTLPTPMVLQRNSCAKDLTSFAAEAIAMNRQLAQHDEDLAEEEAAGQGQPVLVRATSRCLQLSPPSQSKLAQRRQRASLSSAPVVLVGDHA

[5] = molecular target: T1, MAP kinase-interacting serine/threonine-protein kinase 1; test: Inhibition of human recombinant full length GST-tagged MNK1 expressed in baculovirus expression system using S6 peptide as substrate in presence of [gamma-33P]-ATP incubated for 60 mins by radiometric scintillation counting method
Outline: (§3)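 Ten compound concentrations from 5 × 10–5 to 1.5 × 10–9 M were tested, and residual activity was calculated from cpm relative to high and low controls.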
Target sequence in this assay (Q9BUB5 whole entry): as the sequence (Q9BUB5 whole entry, looked up) above

[6] = molecular target: T2, MAP kinase-interacting serine/threonine-protein kinase 2; test: Inhibition of human recombinant full length GST-tagged MNK2 expressed in insect cells using S6 peptide as substrate in presence of [gamma-33P]-ATP incubated for 60 mins by radiometric scintillation counting method; outline: as §3
Target sequence in this assay (Q9HBH9 whole entry): as the sequence (Q9HBH9 whole entry, looked up) above

[7] = molecular target: T3, MAP kinase-interacting serine/threonine-protein kinase 1/2 (Homo sapiens) (UniProt Q9HBH9+Q9BUB5); test: Inhibition of MNK1/MNK2 in human MDA-MB-231 cells assessed as reduction in eIF4E phosphorylation incubated for 24 hrs by Western blot analysis; type: cell-based; conditions: dose 0.3-10 µM, DDE = dose-dependent effect; outline: as §1
Homo sapiens = organism: Homo sapiens; test: Selectivity ratio of IC50 for inhibition of human recombinant full length GST-tagged MNK2 to IC50 for inhibition of human recombinant full length GST-tagged MNK1; outline: as §3
[8] = molecular target: T3, MAP kinase-interacting serine/threonine-protein kinase 1/2 (Homo sapiens); test: Inhibition of MNK1/MNK2 in human MDA-MB-231 cells assessed as inhibition of eIF4E phosphorylation at 20 uM incubated for 24 hrs by Western blot analysis; type: cell-based; outline: as §1
[9] = molecular target: T3, MAP kinase-interacting serine/threonine-protein kinase 1/2 (Homo sapiens); test: Inhibition of MNK1/MNK2 in human IMR-90 cells assessed as inhibition of eIF4E phosphorylation incubated for 24 hrs by Western blot analysis; type: cell-based; conditions: dose 0.3-10 µM, DDE = dose-dependent effect
[10] = molecular target: T3, MAP kinase-interacting serine/threonine-protein kinase 1/2 (Homo sapiens); test: Inhibition of MNK1/MNK2 in human MCF7 cells assessed as inhibition of eIF4E phosphorylation incubated for 24 hrs by Western blot analysis; type: cell-based; conditions: dose 0.3-10 µM, DDE = dose-dependent effect
[11] = molecular target: T3, MAP kinase-interacting serine/threonine-protein kinase 1/2 (Homo sapiens); test: Inhibition of MNK1/MNK2 in human MDA-MB-468 cells assessed as inhibition of eIF4E phosphorylation incubated for 24 hrs by Western blot analysis; type: cell-based; conditions: dose 0.3-10 µM, DDE = dose-dependent effect
[12] = molecular target: Eukaryotic translation initiation factor 4E (Homo sapiens) (UniProt P06730); test: Inhibition of eIF4E phosphorylation in human MDA-MB-231 cells at 5 to 20 uM pretreated for 3 hrs followed by UV irradiation and recovery for 40 mins with compound by Western blot analysis; type: cell-based; conditions: dose 5-20 µM, time 220.0 min
Sequence of Eukaryotic translation initiation factor 4E (Homo sapiens) (P06730 whole entry): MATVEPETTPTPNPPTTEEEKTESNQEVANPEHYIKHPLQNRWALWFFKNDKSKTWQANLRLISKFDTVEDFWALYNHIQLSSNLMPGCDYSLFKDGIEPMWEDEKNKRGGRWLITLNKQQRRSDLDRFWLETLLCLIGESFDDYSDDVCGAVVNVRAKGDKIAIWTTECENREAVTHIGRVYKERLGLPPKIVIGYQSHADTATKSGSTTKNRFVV
Outline: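 MDA-MB-231 cells were pretreated with inhibitor for 3 h and then UV-irradiated. They recovered for 40 min at 37 °C with the inhibitor still present. Total lysates were immunoblotted for phospho-eIF4E and pathway markers (p-MNK1, p-p38, p-HSP27, p-ERK, p-p90RSK).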

MDA-MB-231 [13] = test: Cytotoxicity against human MDA-MB-231 cells assessed as reduction in cell viability at 20 uM measured after 72 hrs by crystal violet staining based assay relative to control; type: functional
Outline: (§4)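 Cells were seeded at 6000 cells/cm2, and 24 h later were treated with a range of concentrations (DMSO below 0.5%) for 72 h. They were fixed with 4% formaldehyde for 30 min and stained with 0.5% crystal violet for 15 min. Dye was eluted in 15% acetic acid and read as OD at 595 nm. Results are from three independent experiments, reported as SD; GI50 values were derived from the curves.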

MDA-MB-231 [14] = test: Growth inhibition of human MDA-MB-231 cells measured after 72 hrs by crystal violet staining based assay; type: functional; outline: as §4
MDA-MB-468 = test: Growth inhibition of human MDA-MB-468 cells measured after 72 hrs by crystal violet staining based assay; type: functional; outline: as §4
MCF7 = test: Growth inhibition of human MCF7 cells measured after 72 hrs by crystal violet staining based assay; type: functional; outline: as §4
IMR-90 [15] = test: Cytotoxicity against human IMR-90 cells assessed as reduction in cell viability measured after 72 hrs by crystal violet staining based assay; type: functional; outline: as §4
IMR-90 [16] = test: Cytotoxicity against human IMR-90 cells assessed as increase in dead cells at 2.5 to 40 uM by Hoechst/propidium iodide staining based microscopic analysis; type: toxicity, cell-based; conditions: imr-90, 40 µM, dose 2.5-40 µM
Outline: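 Cells were grown and treated for 72 h as in the crystal violet assay, with cisplatin and DMSO as controls. Before fixation, PI (2.5 μM) and Hoechst (0.05 mg/mL) were added to the medium for 30 min. At least 100 cells per condition were counted microscopically, and PI-positive cells were scored as a percentage of Hoechst-positive cells. Three independent experiments were done.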

MDA-MB-231 [17] = test: Cytotoxicity against human MDA-MB-231 cells assessed as reduction in cell viability measured after 72 hrs by crystal violet staining based assay; type: functional; conditions: dose 2.5-40 µM, DDE = dose-dependent effect; outline: as §4
IMR-90 [18] = test: Cytotoxicity against human IMR-90 cells assessed as reduction in cell viability at 20 uM measured after 72 hrs by crystal violet staining based assay; type: toxicity; conditions: imr-90, 72 h; outline: as §4
[19] = molecular target: T1, MAP kinase-interacting serine/threonine-protein kinase 1; test: Inhibition of MNK1 in human MDA-MB-231 cells assessed as inhibition of eIF4E phosphorylation at 10 uM by Western blot analysis; type: cell-based; conditions: time 0.5-72 hrs, TDE = time-dependent effect
Outline: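 MDA-MB-231 cells were exposed to 10 μM inhibitor for various times. Phospho-eIF4E (Ser209) versus total eIF4E was then assessed by immunoblot of total lysates (20–25 μg protein), with ECL detection.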
Target sequence in this assay (Q9BUB5 whole entry, looked up): as the sequence (Q9BUB5 whole entry, looked up) above

Row | Activity [3] [%] | Activity [4] [%] | Compound | further results
1 | 45 | 82 | COc1ccc(-c2cc(-c3ccc(C)cc3)c3c(N)n[nH]c3n2)cc1 | 
2 | 38 | 74 | COc1cccc(-c2cc(-c3ccccc3)c3c(N)n[nH]c3n2)c1 | IC50 [5]: 4.2 µM; IC50 [6]: 22 µM; inhibition [7]: Dde; Ratio IC50 (Homo sapiens): 4
3 | 97 | 99 | Nc1c2cc(-c3c(Cl)cccc3Cl)c(Cl)nc2nn1-c1ccccc1 | 
4 | 31 | 62 | Nc1n[nH]c2nc(-c3ccccc3)cc(-c3ccc(F)cc3)c12 | IC50 [5]: 1.3 µM; IC50 [6]: 4.1 µM; inhibition [7]: Dde; Ratio IC50 (Homo sapiens): 4
5 | 41 | 92 | COc1ccc(-c2cc(-c3cccc(OC)c3)nc3[nH]nc(N)c23)cc1 | 
6 | 25 | 74 | COc1ccc(-c2cc(-c3ccccc3)nc3[nH]nc(N)c23)cc1 | 
7 | 106 | 95 | Cn1nc(N)c2cccnc21 | 
8 | 94 | 154 | COc1ccc(-c2cc(-c3ccc(OC)cc3)c3c(N)nn(C)c3n2)cc1 | 

Further lines, the compound ahead of its results:

Row | Compound | Activity [3] [%] | Activity [4] [%] | further results
9 | Cc1cc(Nc2cc(N)ncn2)c(=O)n2c1C(=O)NC21CCCCC1 |  |  | Activity [1]: Active; Activity (HEK293): Active; Activity [2]: Active
10 | COc1ccc(-c2cc(-c3ccccc3OC)nc3[nH]nc(N)c23)cc1 | 63 | 109 | 
11 | Nc1c2c(-c3ccccc3)c(Cl)c(Cl)nc2nn1-c1ccccc1 | 103 | 102 | 
12 | COc1ccccc1-c1cc(-c2ccc(C)cc2)c2c(N)n[nH]c2n1 | 61 | 123 | 
13 | COc1ccc(-c2cc(-c3ccccc3)nc3c2c(N)nn3C)cc1 | 102 | 145 | 
14 | COc1cccc(-c2cc(-c3ccc(F)cc3)c3c(N)n[nH]c3n2)c1 | 51 | 82 | 
15 | COc1ccc(-c2cc(-c3ccc(OC)cc3)c3c(N)n[nH]c3n2)cc1 | 60 | 101 | 
16 | Nc1n[nH]c2nc(-c3ccccc3)cc(-c3ccccc3)c12 | 14 | 52 | inhibition [8]: Active; inhibition [7]: Dde; inhibition [9]: Dde; inhibition [10]: Dde; inhibition [11]: Dde; inhibition [12]: Active; Activity (MDA-MB-231 [13]): 60%; GI50 (MDA-MB-231 [14]): 15.1 µM; GI50 (MDA-MB-468): 14.5 µM; GI50 (MCF7): 8.46 µM; GI50 (IMR-90 [15]): > 40 µM; Activity (IMR-90 [16]): Non-Toxic; Activity (MDA-MB-231 [17]): Dde; Activity (IMR-90 [18]): Non-Toxic; inhibition [19]: Tde
17 | Cn1nc(N)c2c(-c3ccccc3)cc(-c3ccccc3)nc21 | 80 | 117 | 
18 | Nc1n[nH]c2ncccc12 | 95 | 102 | 
